Data: ChEMBL document CHEMBL4325842, “Design, synthesis, and biological evaluation of novel aminopyrimidinylisoindolines as AXL kinase inhibitors” (Bioorg Med Chem Lett, 2018)

How the values were obtained:
[1] = target: Proto-oncogene tyrosine-protein kinase receptor Ret (Homo sapiens) (UniProt P07949); assay: Inhibition of human RET at 10 uM using MEK1 (K97R) as substrate by [gamma-33P]-ATP assay relative to control
Procedure, shortened: (§1)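 Kinase-panel profiling (50 oncogenic kinases) run by an outside contract service. The test compound was tested at a single concentration of 10 μM. Percent inhibition was calculated as 100 minus % remaining activity.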

[2] = target: Receptor-type tyrosine-protein kinase FLT3 (Homo sapiens, UniProt P36888); assay: Inhibition of human FLT3 using EAIYAAPFAKKK as substrate by [gamma-33P]-ATP assay
[3] = target: Mitogen-activated protein kinase 8 (Homo sapiens) (UniProt P45983); assay: Inhibition of human JNK1 at 10 uM using ATF2 as substrate by [gamma-33P]-ATP assay relative to control
Procedure, shortened: (§2)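 Commercial kinase panel screen at a single concentration of 10 μM. % inhibition was calculated as 100 minus % activity.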

[4] = target: Fibroblast growth factor receptor 1 (Homo sapiens) (UniProt P11362); assay: Inhibition of human FGFR1 at 10 uM using KKKSPGEYVNIEFG as substrate by [gamma-33P]-ATP assay relative to control; procedure, shortened: as §2
[5] = target: Tyrosine-protein kinase Lyn (Homo sapiens) (UniProt P07948); assay: Inhibition of human LYN at 10 uM using poly[Glu:Tyr] (4:1) as substrate by [gamma-33P]-ATP assay relative to control; procedure, shortened: as §2
MV4-11 = assay: Antiproliferative activity against human MV4-11 cells after 2 days by spectrophotometric analysis; assay type: functional; conditions: MV4-11, 48 h
[6] = target: Inhibitor of nuclear factor kappa-B kinase subunit alpha (Homo sapiens) (UniProt O15111); assay: Inhibition of human IKKalpha at 10 uM using KKKKERLLDDRHDSGLDSMKDEE as substrate by [gamma-33P]-ATP assay relative to control; procedure, shortened: as §2
[7] = target: Tyrosine-protein kinase Fyn (Homo sapiens) (UniProt P06241); assay: Inhibition of human FYN at 10 uM using poly[Glu:Tyr] (4:1) as substrate by [gamma-33P]-ATP assay relative to control; procedure, shortened: as §2
[8] = target: Dual specificity mitogen-activated protein kinase kinase 1 (Homo sapiens) (UniProt Q02750); assay: Inhibition of human MEK1 at 10 uM using ERK2 (K52R) as substrate by [gamma-33P]-ATP assay relative to control; procedure, shortened: as §2
[9] = target: Tyrosine-protein kinase Yes (Homo sapiens) (UniProt P07947); assay: Inhibition of human YES at 10 uM using poly[Glu:Tyr] (4:1) as substrate by [gamma-33P]-ATP assay relative to control; procedure, shortened: as §1
[10] = target: Protein kinase C alpha type (Homo sapiens) (UniProt P17252); assay: Inhibition of human PKCalpha at 10 uM using ERMRPRKRQGSVRRRV as substrate by [gamma-33P]-ATP assay relative to control; procedure, shortened: as §1
[11] = target: Insulin receptor (Homo sapiens) (UniProt P06213); assay: Inhibition of human IR at 10 uM using poly[Glu:Tyr] (4:1) as substrate by [gamma-33P]-ATP assay relative to control; procedure, shortened: as §2
[12] = target: Vascular endothelial growth factor receptor 2 (Homo sapiens) (UniProt P35968); assay: Inhibition of human KDR at 10 uM using poly[Glu:Tyr] (4:1) as substrate by [gamma-33P]-ATP assay relative to control; procedure, shortened: as §2
[13] = target: Tyrosine-protein kinase Lck (Homo sapiens) (UniProt P06239); assay: Inhibition of human LCK at 10 uM using poly[Glu:Tyr] (4:1) as substrate by [gamma-33P]-ATP assay relative to control; procedure, shortened: as §2
HeLa = assay: Antiproliferative activity against human HeLa cells after 2 days by spectrophotometric analysis; assay type: functional; conditions: 48 h
Procedure, shortened: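 Cells from ATCC were kept in RPMI 1640 with 5% FBS. They were exposed to graded concentrations in DMSO/RPMI for 48 h at 37 C under 5% CO2, then fixed with 50% trichloroacetic acid. Cellular protein was read at 540 nm at time zero and at 48 h, with and without compound. TGI (100% growth inhibition) was taken from the concentration-response curve.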

[14] = target: Muscle, skeletal receptor tyrosine-protein kinase (Homo sapiens) (UniProt O15146); assay: Inhibition of human MUSK at 10 uM using MBP as substrate by [gamma-33P]-ATP assay relative to control; procedure, shortened: as §2
[15] = target: Serine/threonine-protein kinase PAK 4 (Homo sapiens) (UniProt O96013); assay: Inhibition of human PAK4 at 10 uM using RRRLSFAEPG as substrate by [gamma-33P]-ATP assay relative to control; procedure, shortened: as §1
HT-1080 = assay: Antiproliferative activity against human HT1080 cells after 2 days by spectrophotometric analysis; assay type: functional; conditions: HT-1080, 48 h
[16] = target: Angiopoietin-1 receptor (Homo sapiens) (UniProt Q02763); assay: Inhibition of human TIE2 at 10 uM using poly[Glu:Tyr] (4:1) as substrate by [gamma-33P]-ATP assay relative to control; procedure, shortened: as §1
[17] = target: Tyrosine-protein kinase Mer (Homo sapiens) (UniProt Q12866); assay: Inhibition of human MER at 10 uM using poly[Glu:Tyr] (4:1) as substrate by [gamma-33P]-ATP assay relative to control; procedure, shortened: as §2
[18] = target: Tyrosine-protein kinase Fgr (Homo sapiens) (UniProt P09769); assay: Inhibition of human FGR at 10 uM using poly[Glu:Tyr] (4:1) as substrate by [gamma-33P]-ATP assay relative to control; procedure, shortened: as §2
[19] = target: Death-associated protein kinase 1 (Homo sapiens) (UniProt P53355); assay: Inhibition of human DAPK1 at 10 uM using KKLNRTLSFAEPG as substrate by [gamma-33P]-ATP assay relative to control; procedure, shortened: as §2
[20] = target: Casein kinase I isoform epsilon (Homo sapiens) (UniProt P49674); assay: Inhibition of human CK1 epsilon at 10 uM using KRRRAL[pS]VASLPGL as substrate by [gamma-33P]-ATP assay relative to control; procedure, shortened: as §2
[21] = target: Cyclin-dependent kinase 1/cyclin B1 (Homo sapiens) (UniProt P06493+P14635); assay: Inhibition of human CDK1/cyclinB at 10 uM using Histone H1 as substrate by [gamma-33P]-ATP assay relative to control; assay type: protein-complex assay; procedure, shortened: as §2
[22] = target: Macrophage-stimulating protein receptor (Homo sapiens) (UniProt Q04912); assay: Inhibition of human RON at 10 uM using KKSRGDYMTMQIG as substrate by [gamma-33P]-ATP assay relative to control; procedure, shortened: as §1
[23] = target: Homeodomain-interacting protein kinase 1 (Homo sapiens) (UniProt Q86Z02); assay: Inhibition of human HIPK1 at 10 uM using MBP as substrate by [gamma-33P]-ATP assay relative to control; procedure, shortened: as §2

Chain of Insulin receptor (Homo sapiens) (P06213 28-758 limits assumed): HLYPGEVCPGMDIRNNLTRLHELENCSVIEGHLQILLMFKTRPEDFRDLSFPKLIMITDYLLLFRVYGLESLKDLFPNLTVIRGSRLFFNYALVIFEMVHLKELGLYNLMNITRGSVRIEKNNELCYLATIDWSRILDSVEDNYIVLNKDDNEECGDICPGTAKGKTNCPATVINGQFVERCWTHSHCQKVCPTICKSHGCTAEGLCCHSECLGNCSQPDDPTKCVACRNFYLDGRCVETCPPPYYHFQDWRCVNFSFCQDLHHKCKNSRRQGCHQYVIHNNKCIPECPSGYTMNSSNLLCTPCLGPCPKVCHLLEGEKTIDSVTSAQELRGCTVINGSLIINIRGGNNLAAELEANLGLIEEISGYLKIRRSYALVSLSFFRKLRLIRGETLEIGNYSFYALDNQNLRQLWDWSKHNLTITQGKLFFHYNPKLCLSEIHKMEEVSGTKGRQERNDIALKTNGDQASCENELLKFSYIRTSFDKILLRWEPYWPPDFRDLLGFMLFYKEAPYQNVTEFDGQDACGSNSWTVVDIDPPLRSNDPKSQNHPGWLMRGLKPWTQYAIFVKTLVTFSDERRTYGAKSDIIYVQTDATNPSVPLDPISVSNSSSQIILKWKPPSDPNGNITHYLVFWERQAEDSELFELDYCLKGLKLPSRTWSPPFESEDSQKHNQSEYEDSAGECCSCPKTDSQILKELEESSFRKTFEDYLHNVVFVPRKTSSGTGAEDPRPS
Chain of Insulin receptor (Homo sapiens) (P06213 763-1382 limits assumed): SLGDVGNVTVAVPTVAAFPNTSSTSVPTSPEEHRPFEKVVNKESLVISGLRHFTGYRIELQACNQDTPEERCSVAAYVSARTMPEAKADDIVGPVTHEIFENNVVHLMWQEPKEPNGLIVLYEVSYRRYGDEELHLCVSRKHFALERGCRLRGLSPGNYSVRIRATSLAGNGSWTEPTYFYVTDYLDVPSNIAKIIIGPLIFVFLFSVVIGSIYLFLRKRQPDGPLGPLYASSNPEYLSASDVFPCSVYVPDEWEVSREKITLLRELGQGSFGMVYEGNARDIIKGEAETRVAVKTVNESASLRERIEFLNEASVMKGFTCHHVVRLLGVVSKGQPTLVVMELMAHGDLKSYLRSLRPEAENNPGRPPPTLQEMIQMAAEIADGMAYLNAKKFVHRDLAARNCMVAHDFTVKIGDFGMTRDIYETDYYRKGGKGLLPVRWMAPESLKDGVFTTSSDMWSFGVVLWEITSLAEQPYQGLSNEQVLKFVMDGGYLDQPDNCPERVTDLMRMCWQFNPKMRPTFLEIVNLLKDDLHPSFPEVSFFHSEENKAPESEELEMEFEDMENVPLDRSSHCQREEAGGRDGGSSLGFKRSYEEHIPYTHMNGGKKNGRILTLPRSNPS
Chain of Muscle, skeletal receptor tyrosine-protein kinase (Homo sapiens) (O15146 whole entry): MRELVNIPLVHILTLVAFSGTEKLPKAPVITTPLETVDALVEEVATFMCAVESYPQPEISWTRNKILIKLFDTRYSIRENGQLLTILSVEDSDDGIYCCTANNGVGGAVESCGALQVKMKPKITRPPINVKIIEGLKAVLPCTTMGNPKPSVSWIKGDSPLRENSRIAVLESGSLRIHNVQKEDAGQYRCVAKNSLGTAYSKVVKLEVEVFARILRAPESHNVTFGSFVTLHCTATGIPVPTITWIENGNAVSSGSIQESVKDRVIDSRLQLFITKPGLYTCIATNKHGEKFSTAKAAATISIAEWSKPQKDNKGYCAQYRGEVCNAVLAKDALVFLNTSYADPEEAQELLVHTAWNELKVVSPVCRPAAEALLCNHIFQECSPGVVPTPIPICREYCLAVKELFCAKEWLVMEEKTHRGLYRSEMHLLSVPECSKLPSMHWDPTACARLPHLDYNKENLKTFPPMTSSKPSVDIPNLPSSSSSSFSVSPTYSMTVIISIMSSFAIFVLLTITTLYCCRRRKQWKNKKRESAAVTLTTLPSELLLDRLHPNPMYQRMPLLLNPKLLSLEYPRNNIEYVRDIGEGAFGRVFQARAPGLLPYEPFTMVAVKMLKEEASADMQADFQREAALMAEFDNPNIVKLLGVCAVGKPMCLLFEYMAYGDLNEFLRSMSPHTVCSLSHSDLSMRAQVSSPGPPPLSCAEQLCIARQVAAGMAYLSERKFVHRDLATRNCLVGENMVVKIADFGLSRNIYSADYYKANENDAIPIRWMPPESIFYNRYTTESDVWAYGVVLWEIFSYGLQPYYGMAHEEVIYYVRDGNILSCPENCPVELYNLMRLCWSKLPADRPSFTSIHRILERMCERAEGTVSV
Chain of Death-associated protein kinase 1 (Homo sapiens) (P53355 whole entry, looked up, canonical isoform): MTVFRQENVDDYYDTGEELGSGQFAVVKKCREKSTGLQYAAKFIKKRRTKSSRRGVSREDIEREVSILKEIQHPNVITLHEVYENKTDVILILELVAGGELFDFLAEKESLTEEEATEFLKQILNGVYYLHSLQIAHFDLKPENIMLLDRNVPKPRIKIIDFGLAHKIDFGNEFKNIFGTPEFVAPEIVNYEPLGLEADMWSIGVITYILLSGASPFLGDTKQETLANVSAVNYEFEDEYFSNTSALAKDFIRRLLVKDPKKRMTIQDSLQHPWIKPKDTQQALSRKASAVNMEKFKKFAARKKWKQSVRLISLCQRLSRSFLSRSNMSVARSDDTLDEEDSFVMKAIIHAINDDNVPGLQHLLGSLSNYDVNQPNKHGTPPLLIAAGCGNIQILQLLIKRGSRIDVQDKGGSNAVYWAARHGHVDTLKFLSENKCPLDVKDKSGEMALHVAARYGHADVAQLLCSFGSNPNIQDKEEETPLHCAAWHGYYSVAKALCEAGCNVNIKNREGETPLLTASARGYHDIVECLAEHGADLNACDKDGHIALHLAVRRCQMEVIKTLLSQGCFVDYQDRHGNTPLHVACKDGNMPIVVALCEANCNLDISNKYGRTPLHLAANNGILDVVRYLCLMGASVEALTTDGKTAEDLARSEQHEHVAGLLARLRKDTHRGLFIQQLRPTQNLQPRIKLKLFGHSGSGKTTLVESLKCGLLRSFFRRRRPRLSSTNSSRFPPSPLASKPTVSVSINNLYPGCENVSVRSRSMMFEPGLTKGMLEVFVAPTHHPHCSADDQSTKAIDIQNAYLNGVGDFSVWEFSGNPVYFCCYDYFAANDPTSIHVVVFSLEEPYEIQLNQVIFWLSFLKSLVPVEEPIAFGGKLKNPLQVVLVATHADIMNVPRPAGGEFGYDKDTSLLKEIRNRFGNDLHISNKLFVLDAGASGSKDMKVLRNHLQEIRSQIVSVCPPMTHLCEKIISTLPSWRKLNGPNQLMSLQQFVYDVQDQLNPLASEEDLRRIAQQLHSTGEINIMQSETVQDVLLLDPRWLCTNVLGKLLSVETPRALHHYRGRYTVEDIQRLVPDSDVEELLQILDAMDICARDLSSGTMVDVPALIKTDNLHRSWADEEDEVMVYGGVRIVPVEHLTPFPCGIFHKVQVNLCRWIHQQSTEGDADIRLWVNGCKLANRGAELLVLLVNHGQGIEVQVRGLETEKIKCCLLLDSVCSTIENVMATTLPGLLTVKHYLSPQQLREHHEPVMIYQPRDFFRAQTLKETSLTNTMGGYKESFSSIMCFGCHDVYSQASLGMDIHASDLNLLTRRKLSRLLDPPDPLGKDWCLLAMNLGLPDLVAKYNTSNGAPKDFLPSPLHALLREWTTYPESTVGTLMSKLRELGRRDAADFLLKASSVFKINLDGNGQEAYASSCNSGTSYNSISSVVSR
Chain of Tyrosine-protein kinase Fgr (Homo sapiens) (P09769 2-529 limits assumed): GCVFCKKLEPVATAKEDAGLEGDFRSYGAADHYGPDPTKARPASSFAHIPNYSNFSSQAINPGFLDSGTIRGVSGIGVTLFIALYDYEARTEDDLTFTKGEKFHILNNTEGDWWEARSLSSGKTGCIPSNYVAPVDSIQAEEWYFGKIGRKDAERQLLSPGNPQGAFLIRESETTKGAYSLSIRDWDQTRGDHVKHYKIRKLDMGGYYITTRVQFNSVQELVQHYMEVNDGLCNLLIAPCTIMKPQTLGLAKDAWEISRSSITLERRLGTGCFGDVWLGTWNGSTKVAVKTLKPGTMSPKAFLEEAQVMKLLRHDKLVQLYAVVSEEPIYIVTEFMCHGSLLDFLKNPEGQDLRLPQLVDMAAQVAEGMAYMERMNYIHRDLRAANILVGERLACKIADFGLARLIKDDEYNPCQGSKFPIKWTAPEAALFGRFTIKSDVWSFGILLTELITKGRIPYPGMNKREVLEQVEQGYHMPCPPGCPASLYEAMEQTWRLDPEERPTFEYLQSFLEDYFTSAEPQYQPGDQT

SMILES: CC(=O)N1CCN(c2ccc(Nc3ncc(C(F)(F)F)c(N4Cc5cccc(N(C)S(C)(=O)=O)c5C4)n3)cc2)CC1
- inhibition [1]: 85.2%
- IC50 [2]: 4.6 nM
- inhibition [3]: 45.1%
- inhibition [4]: 26%
- inhibition [5]: 69.1%
- GI50 (MV4-11): 100 nM
- inhibition [6]: 14.1%
- inhibition [7]: 62.2%
- inhibition [8]: 3.6%
- inhibition [9]: 90.5%
- inhibition [10]: 19.3%
- inhibition [11]: 89.8%
- inhibition [12]: 55.8%
- inhibition [13]: 84.1%
- GI50 (HeLa): 730 nM
- inhibition [14]: 66.6%
- inhibition [15]: 16.2%
- GI50 (HT-1080): 1800 nM
- inhibition [16]: 65.4%
- inhibition [17]: 90.6%
- inhibition [18]: 80.6%
- inhibition [19]: 42.2%
- inhibition [20]: -2.5%
- inhibition [21]: 20.5%
- inhibition [22]: 40.1%
- inhibition [23]: 83.8%
